In general, IC50 refers to the point on the concentration scale where inhibition reaches its midpoint. As usually defined, the inhibition is the relative decrease from the control value, in per cent.

SMILES strings stand for the structures. Active and inactive are the calls of the source. The rule behind the calls is not given here.

Data on six compounds can be found in ChEMBL document CHEMBL2163221, “Discovery of a potential anti-ischemic stroke agent: 3-pentylbenzo[c]thiophen-1(3H)-one” (J Med Chem, 2012).

Test [1] concerns Platelet. The test can be described thus: Inhibition of arachidonic acid-induced platelet aggregation in rabbit platelet rich plasma by Born's turbidimetric method. Conditions: Oryctolagus cuniculus. In kind it is functional. A digest of the protocol:
(§1)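 Rabbit carotid blood in 3.8% sodium citrate (9:1); PRP by 500g spin for 10 min, PPP by a further 3000g spin for 10 min. PRP was preincubated in duplicate for 5 min at 37 °C with vehicle or agent (0.1, 0.2, 0.4, 0.8, 1.6 mM). Aggregation was triggered by ADP (10 μM final) or AA (1 mM), and maximal light transmission was read within 5 min, within 3 h of collection. Inhibition % = 100 × (1 − treated/control); IC50 was calculated.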

Test [2] concerns Platelet. The test can be described thus: Inhibition of adenosine diphosphate-induced platelet aggregation in rabbit platelet rich plasma by Born's turbidimetric method. In kind it is functional. Conditions: Oryctolagus cuniculus. A digest of the protocol:
as §1

The test system of test [3] is Rattus norvegicus. The test can be described thus: Antioxidant activity in Sprague-Dawley rat middle cerebral artery occlusion model assessed as increase in superoxide dismutase activity at 80 mg/kg, ig for 7 consecutive days. In kind it is functional. Conditions: route intragastric. In short, it runs like this: (§2)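 Rats pretreated orally in saline for 7 days underwent 2 h MCAO with reperfusion. At 24 h brains were removed, rinsed in cold 0.9% saline, blotted and stored at −70 °C. After protein quantification, GSH, SOD activity and MDA were measured with commercial kits; n = 12/group.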

Test [4] has as its system Platelet. The test can be described thus: Inhibition of arachidonic acid-induced platelet aggregation in rabbit platelet rich plasma at 0.1 mM by Born's turbidimetric method. In kind it is functional. The settings on record: Oryctolagus cuniculus. A digest of the protocol: as §1
Test [5] deals with Rattus norvegicus. Kind of test: Anticerebral ischemic activity in Sprague-Dawley rat middle cerebral artery occlusion model assessed as reduction of water content in brain at 80 mg/kg, ig for 7 consecutive days. The arrangement: dose 80 mg/kg. In kind it is functional, organism-based. A digest of the protocol:
(§3)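 Rats given oral saline-vehicle pretreatment for 7 days underwent 2 h suture MCAO plus reperfusion. At 24 h the animals were decapitated and brains weighed wet, then dried at 105 °C for 24 h. Water % = (wet − dry)/wet × 100; n = 6/group.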

Test [6] has as its system Plasma. The test can be described thus: Anticoagulant activity in rabbit plasma assessed as length of activated partial thromboplastin time. In kind it is functional, cell-free. Conditions: Oryctolagus cuniculus.
Test [7] concerns Rattus norvegicus. Kind of test: Antioxidant activity in Sprague-Dawley rat middle cerebral artery occlusion model assessed as decrease in malondialdehyde level in brain at 80 mg/kg, ig for 7 consecutive days. In kind it is functional. The arrangement: scale not given: the % may be the effect or the level left. Conditions: route intragastric. In short, it runs like this:
as §2

Test [8] has as its system Rattus norvegicus. Kind of test: Anticerebral ischemic activity in Sprague-Dawley rat middle cerebral artery occlusion model assessed as reduction in infarct size in brain at 80 mg/kg, ig for 7 consecutive days by TTC assay. In kind it is functional. The arrangement: scale not given: the % may be the effect or the level left. Conditions: route intragastric. A digest of the protocol: (§4)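 SD rats, chloral hydrate 350 mg/kg ip anaesthesia; right MCA occluded 2 h by silicone-tipped 4-0 nylon filament via ECA into ICA (>80% CBF drop by laser Doppler, 37 ± 0.5 °C), then reperfusion. Dosed in normal saline orally daily 7 days before ischemia. At 24 h, 2-mm coronal slices stained 2% TTC 30 min 37 °C; infarct area as % of whole brain; n = 6.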

In test [9] the test system is Platelet. The test can be described thus: Inhibition of adenosine diphosphate-induced platelet aggregation in rabbit platelet rich plasma at 0.1 mM by Born's turbidimetric method. In kind it is functional. Conditions: Oryctolagus cuniculus. In short, it runs like this:
as §1

Test [10] deals with PC-12. Kind of test: Antioxidant activity in rat PC12 cells assessed as inhibition of hydrogen peroxide induced cytotoxicity at 10 uM treated for 2 hrs prior to H2O2 challenge measured after 1 hr by MTT assay (reference value: 52.45%). In kind it is functional. The arrangement: scale not given: the % may be the effect or the level left. (Tetrazolium dyes change colour on reduction, which living cells bring about.)

The test system of test [11] is Rattus norvegicus. The test can be described thus: Antithrombotic activity in Sprague-Dawley rat arteriovenous shunt model assessed as reduction of thrombus wet weight at 80 mg/kg, po qd for 5 consecutive days. The arrangement: scale not given: the % may be the effect or the level left. In kind it is functional. In short, it runs like this: (§5)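 Male SD rats were dosed by gavage in saline daily for 5 days (n = 12/group). An A-V shunt linked the right carotid artery to the left jugular vein: a saline-filled 14 cm polyethylene tube holding 6 cm of four braided silk threads. After 15 min of flow, the threads were weighed wet, then dried 6 h at room temperature and reweighed, less the pre-experiment thread weight.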

The test system of test [12] is Rattus norvegicus. Kind of test: Antioxidant activity in Sprague-Dawley rat middle cerebral artery occlusion model assessed as increase in glutathione level in brain at 80 mg/kg, ig for 7 consecutive days. Conditions: route intragastric. In kind it is functional. In short, it runs like this: as §2
Test [13] concerns Rattus norvegicus. Kind of test: Anticerebral ischemic activity in Sprague-Dawley rat middle cerebral artery occlusion model assessed as reduction in neurological deficit score at 80 mg/kg, ig for 7 consecutive days by Longa's method. The arrangement: scale not given: the % may be the effect or the level left. In kind it is functional. Conditions: route intragastric. A digest of the protocol:
(§6)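 SD rats were dosed orally in normal saline for 7 days before ischemia (n = 12/group). They were anesthetized ip with 350 mg/kg chloral hydrate and given MCAO with a silicone-tipped 4-0 nylon suture for 2 h, then reperfusion. Occlusion was confirmed as >80% CBF drop by laser Doppler, with core temperature held at 37 °C. Deficits were scored blinded by modified Longa's method 24 h after reperfusion.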

Test [14] has as its system PC-12. The test can be described thus: Antioxidant activity in rat PC12 cells assessed as inhibition of hydroxyl radical-induced cytotoxicity at 10 uM treated for 2 hrs prior to H2O2/Fe+ challenge measured after 1 hr by MTT assay (reference value: 61.95%). In kind it is functional. The arrangement: scale not given: the % may be the effect or the level left.
Test [15] relates to Rattus norvegicus. Kind of test: Antithrombotic activity in Sprague-Dawley rat arteriovenous shunt model assessed as reduction of thrombus dry weight at 80 mg/kg, po qd for 5 consecutive days. In kind it is functional. The arrangement: scale not given: the % may be the effect or the level left. A digest of the protocol:
as §5

Test [16] relates to Rattus norvegicus. Kind of test: Anticerebral ischemic activity in Sprague-Dawley rat middle cerebral artery occlusion model assessed as reduction in infarct size in brain at 3 mg/kg, ig for 7 consecutive days by TTC assay. In kind it is functional. More on the design: scale not given: the % may be the effect or the level left. The settings on record: route intragastric. A digest of the protocol: as §4

The subject of test [17] is Rattus norvegicus. The test can be described thus: Antithrombotic activity in Sprague-Dawley rat arteriovenous shunt model assessed as reduction of thrombus dry weight at 3 mg/kg, po qd for 5 consecutive days. In kind it is functional. The arrangement: scale not given: the % may be the effect or the level left. A digest of the protocol: as §5
The subject of test [18] is Rattus norvegicus. Kind of test: Anticerebral ischemic activity in Sprague-Dawley rat middle cerebral artery occlusion model assessed as reduction of water content in brain at 3 mg/kg, ig for 7 consecutive days. In kind it is functional, organism-based. More on the design: dose 3 mg/kg. A digest of the protocol:
as §3

The subject of test [19] is Rattus norvegicus. The test can be described thus: Anticerebral ischemic activity in Sprague-Dawley rat middle cerebral artery occlusion model assessed as reduction in neurological deficit score at 3 mg/kg, ig for 7 consecutive days by Longa's method. In kind it is functional. More on the design: scale not given: the % may be the effect or the level left. The settings on record: route intragastric. In short, it runs like this:
as §6

Test [20] relates to Rattus norvegicus. The test can be described thus: Antithrombotic activity in Sprague-Dawley rat arteriovenous shunt model assessed as reduction of thrombus wet weight at 3 mg/kg, po qd for 5 consecutive days. In kind it is functional. The arrangement: scale not given: the % may be the effect or the level left. A digest of the protocol: as §5
Test [21] has as its system Rattus norvegicus. The test can be described thus: Antioxidant activity in Sprague-Dawley rat middle cerebral artery occlusion model assessed as increase in glutathione level in brain at 3 mg/kg, ig for 7 consecutive days. In kind it is functional. Conditions: route intragastric. A digest of the protocol:
as §2

Test [22] deals with Rattus norvegicus. The test can be described thus: Antioxidant activity in Sprague-Dawley rat middle cerebral artery occlusion model assessed as increase in superoxide dismutase activity at 3 mg/kg, ig for 7 consecutive days. Conditions: route intragastric. In kind it is functional. A digest of the protocol:
as §2

For test [23], the system named is Rattus norvegicus. The test can be described thus: Antioxidant activity in Sprague-Dawley rat middle cerebral artery occlusion model assessed as decrease in malondialdehyde level in brain at 3 mg/kg, ig for 7 consecutive days. Conditions: route intragastric. In kind it is functional. The arrangement: scale not given: the % may be the effect or the level left. A digest of the protocol: as §2

Turning to `CCCCCCC1SC(=O)c2ccccc21` (racemic), the 50% inhibitory concentration (IC50) in test [1] was found to be 830 µM; in test [2] it was 800 µM.
With `CCCCCCCC1SC(=O)c2ccccc21` (racemic), the IC50 in test [1] is above 1000 µM; in [2], 720 µM.
For `O=C1SC(Cc2ccccc2)c2ccccc21` (racemic) the same measures were above 1000 µM and above 1000 µM.
Turning to `CCCCC1OC(=O)c2ccccc21` (racemic) [RAC-3-N-BUTYLPHTHALIDE], the IC50 is 480 µM in test [1] and above 1000 µM in [2]. Besides, the Activity in test [3] came to 33.61%; in [7] it was 25.73%; in test [8] it was 40.04%; in test [10] it was 68.05%; in test [11], 23.58%; in [12], 40.83%. Besides, the Activity worked out at 31.47% in test [13], 73.05% in [14] and 26.9% in test [15]. For the same compound, the inhibition at 100 µM in test [4] is 17.4%; in test [9], 9.5%. The result in test [5] and in [6] was inactive.
Take `CC(=O)Oc1ccccc1C(=O)O` [ASPIRIN]: the concentration for half-maximal inhibition (IC50) came to 150 µM in test [1] and 880 µM in test [2]. For the same compound, the inhibition at 100 µM is 37.2% in [4] and 10.8% in test [9]. Further, in [6], the outcome was inactive. Also, the Activity in [11] turned out to be 33.45%; in test [15], 34.19%.
In the case of `CC1=NN(c2ccccc2)C(=O)C1` [EDARAVONE], the half-inhibitory concentration (IC50) in test [1] is 250 µM; in test [2] it was 850 µM. Moreover, the Activity in test [16] is 37.31%; in [17] it was 30.08%; in test [19] it was 34.46%; in test [10], 78.05%; in test [20] it was 36.14%; in test [21], 58.33%. Moreover, the Activity in test [14] came out at 83.3%; in test [22] it was 34.2%; in [23], 28.52%. Also, the inhibition at 100 µM in [4] came out at 36.1%; in [9] it was 11.5%. Also, in test [18], the outcome was Active. Further, the result in test [6] was inactive.
